Source: PubChem BioAssay
CHO parental Ca – counter-screen: ATP calcium response change in parental CHO cells | parental CHO-K1, ATP-induced calcium, Fluo-8 fluorescence | inhibition, % at 5.6 µM | 330,000 tested, 0.63% active;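 active = inhibition above that plate's mean sample inhibition plus 3 SD, cut at about 26% in these data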;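 also: 0% = ATP-challenged DMSO wells and 100% = DMSO wells without ATP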
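Measured by: calcium-sensitive Fluo-8 fluorescence / Test system: CHO parental line / Controls: ATP-challenged DMSO wells low, unchallenged DMSO wells high / Measure: % inhibition / Compound: single nominal dose of 5.6 µM per compound / Replicates: single well per compound, no replicates / Reagent: ATP as calcium-mobilizing challenge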
OX1R antag-1 – OX1R (human) antagonism; OX1R-expressing cells, FRET antagonist read-out; 330,000 tested, 1.8% active; inhibition, % at 6.6 µM; O43613; AID 485270; in the data active = inhibition mostly above about 38%, no sharp cut-off; inactive = mostly below about 40%;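 also: 0% = agonist challenge alone and 100% = reference antagonist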
OX1R antag-2 – antagonists of human orexin 1 receptor | O43613 | CHO/OX1R cells, Fluo-8 calcium fluorescence, orexin A | inhibition, % at 5 µM | 330,000 tested, 0.43% active | AID 434989;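 active = inhibition above its plate's threshold, mean inhibition of all tested compounds on the plate plus 3 SD, cut at about 37% in these data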;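 also: 0% = orexin A challenge wells and 100% = SB-334867-A antagonist wells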
TAAR1 ag – human TAAR1 agonism; activation, % at 3 µM; 360,000 tested, 0.99% active; CHO RD-HGA16 TAAR1, Fluo-8 calcium fluorescence; vehicle wells 0%, saturating PEA agonist 100%;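 active = activation above the mean activation of all test compounds in the run plus 3 SD, cut at about 38% in these data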
Target sequence (Q96RJ0 whole entry, looked up): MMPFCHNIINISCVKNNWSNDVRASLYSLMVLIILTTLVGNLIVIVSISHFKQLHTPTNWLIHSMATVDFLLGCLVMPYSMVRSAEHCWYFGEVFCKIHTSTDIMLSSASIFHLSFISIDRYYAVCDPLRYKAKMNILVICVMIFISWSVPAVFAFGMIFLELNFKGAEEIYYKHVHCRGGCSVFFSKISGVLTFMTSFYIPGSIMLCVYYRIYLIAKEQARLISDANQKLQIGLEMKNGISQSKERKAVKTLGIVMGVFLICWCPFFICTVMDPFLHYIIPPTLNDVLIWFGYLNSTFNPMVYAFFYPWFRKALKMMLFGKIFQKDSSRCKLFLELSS
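Test system: RD-HGA16 (CHO) cells co-expressing Gα16 and hTAAR1; dosing: one-point dosing at 3 µM (nominal); timing: 17-24 h seeding, 75 min 37 °C dye, 30 min RT; signal: kinetic Fluo-8 calcium fluorescence; read-out basis: % activation relative to PEA EC100 response; controls: DMSO and PEA EC100; replicates: n 1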
GPR7 antagonist – blocks human GPR7 receptor signaling. GPR7-expressing cells, fluorescence antagonist assay. inhibition, % at 4.4 µM. 290,000 tested, 1.1% active. P48145. AID 1861; in the data active = inhibition above about 16%, passing the limit was not always enough;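 also: cells stimulated with the agonist NPW; 0% = agonist with vehicle and 100% = vehicle without agonist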
Target sequence (P48145 whole entry, looked up): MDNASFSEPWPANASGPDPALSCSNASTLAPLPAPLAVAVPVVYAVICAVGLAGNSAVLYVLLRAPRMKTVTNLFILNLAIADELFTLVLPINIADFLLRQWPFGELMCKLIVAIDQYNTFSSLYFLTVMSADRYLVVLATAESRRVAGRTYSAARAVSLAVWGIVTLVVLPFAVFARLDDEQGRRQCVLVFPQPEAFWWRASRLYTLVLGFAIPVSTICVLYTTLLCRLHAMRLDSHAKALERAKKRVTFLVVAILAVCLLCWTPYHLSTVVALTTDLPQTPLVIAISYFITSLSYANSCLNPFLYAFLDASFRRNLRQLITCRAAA
TAAR1 antagonist – antagonists of human TAAR1; Q96RJ0; CHO RD-HGA16 TAAR1, Fluo-8 calcium fluorescence, antagonist; inhibition, % at 3 µM; 360,000 tested, 1.5% active;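 active = inhibition above a per-plate cutoff, the mean inhibition of test compounds on that plate plus 3 SD, cut at about 49% in these data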;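 also: 0% = DMSO plus EC80 beta-PEA response and 100% = DMSO alone without agonist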
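Test system – hTAAR1-expressing CHO RD-HGA16 cells, Gα16-coupled · Also added – β-PEA at EC80 concentration, post-compound challenge · Compound – 3 µM, single point · Incubation – dye loading 75 min at 37 °C, then 30 min room temperature · Measured by – Fluo-8 intracellular calcium dye fluorescence, real-time kinetic reads · Benchmarks – vehicle and agonist controls · Replicates – singlicate, one well per test compound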
Active calls of the source: *. The list is not random: actives were taken first. Their share in the collection is about 4.6%.

Screening C/C(Cn1nnc([N+](=O)[O-])n1)=N\NC(=O)c1ccccc1 returned CHO parental Ca -16.8, OX1R antag-1 31.9*, OX1R antag-2 1.8, TAAR1 ag 0.5, GPR7 antagonist -10.9 and TAAR1 antagonist -27.3.
COC(=O)C1=C(C)N(Cc2ccc(Br)cc2)C(=S)NC1c1ccc(OC)cc1 (stereo unspecified) was read as TAAR1 ag -0.6 and TAAR1 antagonist 26.0.
Nc1ccc2ccc(O)cc2c1 was read as TAAR1 ag -0.3 and TAAR1 antagonist 5.8.
`CC(=NNC(=S)Nc1ccccc1)c1ccccn1` gave TAAR1 ag 0.7 and TAAR1 antagonist -1.7.
For O=C(N=Nc1c(O)[nH]c2ccccc12)c1ccc(CN2CCOCC2)cc1 the results were CHO parental Ca -2.7, OX1R antag-1 63.4*, OX1R antag-2 3.0, TAAR1 ag 2.1, GPR7 antagonist -11.4 and TAAR1 antagonist 4.8.
`O=C(NCc1ccccc1)[C@@H]1CCCN1C(=O)[C@H]1CCCN1C(=O)c1ccc(OC(F)(F)F)cc1` gave TAAR1 ag -1.0 and TAAR1 antagonist -11.4.
CN(CC(=O)Nc1cccc(F)c1)C(=O)c1ccccc1Sc1ccccc1C#N was read as CHO parental Ca -21.1, OX1R antag-1 32.8*, OX1R antag-2 14.0, TAAR1 ag 5.0 and TAAR1 antagonist 25.5.
`OCc1ccccc1OCc1ccccc1` gave TAAR1 ag -1.0 and TAAR1 antagonist 7.8.
`CN(C(=O)COC(=O)CCCN1C(=O)c2cccc3cccc(c23)C1=O)C1CCS(=O)(=O)C1` (stereo unspecified) gave CHO parental Ca -11.7, OX1R antag-1 66.8*, OX1R antag-2 -22.7, TAAR1 ag 0.5 and TAAR1 antagonist -4.8.
Cn1cc2cccc([N+](=O)[O-])c2n1 was read as CHO parental Ca -1.4, OX1R antag-1 73.9*, OX1R antag-2 -0.3, TAAR1 ag 1.4, GPR7 antagonist 0.6 and TAAR1 antagonist 7.7.
`COC(=O)c1ccc(N2CCN(S(=O)(=O)c3ccc4ccccc4c3)CC2)c([N+](=O)[O-])c1` gave CHO parental Ca 37.6*, OX1R antag-1 46.4, OX1R antag-2 23.3, TAAR1 ag 9.6, GPR7 antagonist 7.5 and TAAR1 antagonist 10.2.
`O=C1/C(=C/c2ccccc2)Nc2ccccc21` gave CHO parental Ca 35.7*, OX1R antag-1 10.3, OX1R antag-2 50.3*, TAAR1 ag 7.2, GPR7 antagonist 17.8 and TAAR1 antagonist 10.3.
`COc1ccc(COc2cc(-c3cccc(OC)c3)nc3ccc(NC(C)=O)cc23)cc1` gave CHO parental Ca -8.3, OX1R antag-1 28.2, OX1R antag-2 -9.3, TAAR1 ag 5.0, GPR7 antagonist 4.7 and TAAR1 antagonist 58.8*.
Screening CCCS(=O)(=O)NC(=O)C1(C)CCCN(C(=O)c2cccc(Cl)c2)C1 (stereo unspecified) returned TAAR1 ag 1.1 and TAAR1 antagonist -1.8.
`COc1ccc(-c2coc3c(C(=O)Nc4cccc(NS(C)(=O)=O)c4)cccc23)c(C)c1` gave TAAR1 ag -0.5 and TAAR1 antagonist 32.1.
For NC(Cc1ccccc1)c1csc(Nc2ccc(C(=O)c3ccccc3)cc2)n1 (stereo unspecified) the results were TAAR1 ag 53.6* and TAAR1 antagonist 27.1.
O=C(CCc1nc2ccccc2c(=O)[nH]1)Nc1cc(Cl)ccc1N1CCCC1 was read as CHO parental Ca -20.8, OX1R antag-1 4.3, OX1R antag-2 -26.5, TAAR1 ag 2.2 and TAAR1 antagonist 15.2.
Screening O=C(c1cccc(S(=O)(=O)N2CCN(c3ccccc3)CC2)c1)N1CCCC(C(F)(F)F)C1 (stereo unspecified) returned CHO parental Ca 33.8*, OX1R antag-1 21.1, OX1R antag-2 -2.2, TAAR1 ag 0.9 and TAAR1 antagonist 14.6.
CCOC(=O)C1=CCC(c2ccc([N+](=O)[O-])cc2)N(S(=O)(=O)c2ccc(C)cc2)C1 (stereo unspecified) was read as TAAR1 ag -0.9 and TAAR1 antagonist 20.5.
Screening COCCN1C[C@@H](CO)O[C@@H](n2cnc3c(N4CCCC4)ncnc32)C1 returned TAAR1 ag 5.4 and TAAR1 antagonist -25.8.
Cn1cc(C(=O)C(=O)N2CCCCC2)c2ccccc21 was read as TAAR1 ag 2.1 and TAAR1 antagonist 5.7.
Screening COC(=O)c1ccc(NC(=S)NC(=O)c2c(-c3ccccc3)noc2C)cc1 returned CHO parental Ca -10.5, OX1R antag-1 23.7, OX1R antag-2 -18.7, TAAR1 ag 2.9, GPR7 antagonist -5.5 and TAAR1 antagonist 0.0.
For Cc1ccc(-c2nc3cc(C)c(Br)c(C)n3c2CC(C)(C)C)cc1 the results were TAAR1 ag -0.6 and TAAR1 antagonist -30.9.
`CC1CCN(c2ccc3c(c2)S(=O)(=O)c2cccc(C(=O)NC4CCCCC4)c2C3=O)CC1` gave CHO parental Ca -2.6, OX1R antag-1 31.2, OX1R antag-2 -0.7, TAAR1 ag 40.8* and TAAR1 antagonist 71.5*.
`O=C(NCC1COc2ccccc2O1)c1ccc(Cl)c(S(=O)(=O)N2CCCC2)c1` (stereo unspecified) gave CHO parental Ca -14.1, OX1R antag-1 34.5*, OX1R antag-2 30.6, TAAR1 ag 18.2 and TAAR1 antagonist 8.2.
For COc1ccccc1-c1nnc(NC(=O)c2ccc(S(=O)(=O)N(C)C)cc2)o1 the results were CHO parental Ca -3.1, OX1R antag-1 1.4, OX1R antag-2 -2.3, TAAR1 ag 9.6, GPR7 antagonist 13.6 and TAAR1 antagonist -10.1.
Screening Cc1ccc(S(=O)(=O)NC(CCCNC(=O)OCc2ccccc2)C(=O)O)cc1 (stereo unspecified) returned TAAR1 ag 2.2 and TAAR1 antagonist -26.5.
Screening CC(C)(C)CC(C)(C)N=C1NS(=O)(=O)c2cc([N+](=O)[O-])ccc21 returned CHO parental Ca -12.6, OX1R antag-1 34.3, OX1R antag-2 -1.5, TAAR1 ag 12.4, GPR7 antagonist -12.7 and TAAR1 antagonist -5.1.
`Cc1ccc([C@@H]2CC(=O)[C@@H]3CN(S(=O)(=O)c4ccc(C)cc4)[C@H](c4ccccc4)C[C@@H]3N2S(=O)(=O)c2ccc(C)cc2)cc1` gave TAAR1 ag 3.1 and TAAR1 antagonist -15.8.
Screening O=C(Cn1ncc2c1-c1ccccc1OC2)N(Cc1ccco1)C1CCCCC1 returned CHO parental Ca -13.3, OX1R antag-1 37.0*, OX1R antag-2 -10.3, TAAR1 ag -0.8, GPR7 antagonist -0.6 and TAAR1 antagonist -14.8.
